Experimental data published in ChEMBL document CHEMBL1139275, “Design, synthesis, and biological evaluation of biotin-labeled (-)-ternatin, a potent fat-accumulation inhibitor against 3T3-L1 adipocytes” (Bioorg Med Chem Lett, 2009).

Legend:
3T3-L1 [1] = assay: Cytotoxicity against mouse 3T3L1 cells; assay type: cell-based
[2] = Cytotoxicity against mouse 3T3L1 cells at 5.2 uM; assay type: cell-based; details: 3T3-L1 cells, read-out: INH
3T3-L1 [3] = assay: Inhibition of fat accumulation in mouse 3T3L1 cells after 7 days; assay type: functional, cell-based; details: 3T3-L1, 168 h
How it was run: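 3T3-L1 cells were exposed to each sample during differentiation, while untreated controls became fully mature adipocytes. Fat accumulation was expressed relative to the controls, and IC50 was taken as the concentration giving 50% inhibition. Values are means of quadruplicate determinations.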

Compound | IC50 (3T3-L1 [1]) | cytotoxicity at 5.2 µM [2] | IC50 (3T3-L1 [3])
C#CC[C@@H]1C(=O)N[C@H]([C@H](O)C(C)C)C(=O)N[C@H]([C@@H](C)CC)C(=O)N(C)[C@@H](C)C(=O)N(C)[C@@H](CC(C)C)C(=O)N[C@@H](CC(C)C)C(=O)N(C)[C@@H](C)C(=O)N1C | > 5.2 µM | 54% | 0.019 µM
CC[C@H](C)[C@H]1NC(=O)[C@@H]([C@@H](C)O)NC(=O)[C@@H](C)N(C)C(=O)[C@H](C)N(C)C(=O)[C@H](CC(C)C)NC(=O)[C@H](CC(C)C)N(C)C(=O)[C@H](C)N(C)C1=O | – | – | 3.1 µM
CC[C@H](C)[C@H]1NC(=O)[C@@H](CO)NC(=O)[C@@H](C)N(C)C(=O)[C@H](C)N(C)C(=O)[C@H](CC(C)C)NC(=O)[C@H](CC(C)C)N(C)C(=O)[C@H](C)N(C)C1=O | – | – | 12 µM
CC[C@H](C)[C@H]1NC(=O)[C@@H]([C@H](O)C(C)C)NC(=O)[C@@H](Cc2cn(CCOCCOCCNC(=O)CCCC[C@@H]3SC[C@@H]4NC(=O)N[C@@H]43)nn2)N(C)C(=O)[C@H](C)N(C)C(=O)[C@H](CC(C)C)NC(=O)[C@H](CC(C)C)N(C)C(=O)[C@H](C)N(C)C1=O | > 86 µM | – | 46 µM
